Experimental data: ChEMBL document CHEMBL1146584, “Renieramycin J, a highly cytotoxic tetrahydroisoquinoline alkaloid, from a marine sponge Neopetrosia sp” (J Nat Prod, 2003)
The source made the active and inactive calls. The calls are words filed in the database; no cut-off is given here.

How the values were obtained:
3Y1 cell line [1] = assay: Induction of morphological changes in rat 3Y1 cells assessed as cell shrinkage at 86 nM after 6 hrs by phase contrast microscopy; assay type: functional, cell-based
How it was run: (§1)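 Rat 3Y1 cells exposed to 86 nM; nucleoli (shrinkage or loss) and filopodial development inspected at 6 h.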

[2] = Induction of morphological changes in rat 3Y1 cells assessed as cell death at 1.7 uM after 24 hrs
3Y1 cell line [3] = assay: Induction of morphological changes in rat 3Y1 cells assessed as filopodial development; assay type: functional, cell-based; how it was run: as §1
3Y1 cell line [4] = assay: Induction of morphological changes in rat 3Y1 cells assessed as increase in dead cell number after 12 hrs by light microscopy; assay type: functional, cell-based
How it was run: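 3Y1 cells kept under continued exposure; cellular boundaries and dead-cell numbers inspected at 12 h and followed to day five under a light microscope.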

[5] = Cytotoxicity against rat 3Y1 cells after 72 hrs by MTT assay; assay type: functional, cell-based; conditions: 3Y1, 72 h
3Y1 = assay: Induction of morphological changes in rat 3Y1 cells assessed as cell death at 1.7 uM after 24 hrs; assay type: functional, cell-based
How it was run: (§2)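 3Y1 cells exposed to 1.7 μM; cell rounding scored at 6 h, proportion of dead cells estimated within 24 h.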

3Y1 cell line [6] = assay: Induction of morphological changes in rat 3Y1 cells assessed as disappearance of nucleoli at 86 nM after 6 hrs by phase contrast microscopy; assay type: functional, cell-based; how it was run: as §1
HeLa = assay: Cytotoxicity against human HeLa cells after 72 hrs by MTT assay; assay type: functional, cell-based
3Y1 cell line [7] = assay: Induction of morphological changes in rat 3Y1 cells assessed as cell rounding at 1.7 uM after 6 hrs; assay type: functional, cell-based; how it was run: as §2
P388 = assay: Cytotoxicity against mouse P388 cells after 72 hrs by MTT assay; assay type: functional, cell-based; conditions: P388, 72 h

For `C/C=C(/C)C(=O)OC[C@H]1C2=C(C[C@H]3[C@H]4c5c(O)c(OC)c(C)c(O)c5[C@H](O)[C@@H]([C@H](O)N13)N4C)C(=O)C(C)=C(OC)C2=O` [RENIERAMYCIN J], the Activity (3Y1 cell line [1]) was “Active”, the Activity [2] was 90% and the Activity (3Y1 cell line [3]) was “Active”. For the same molecule, the Activity (3Y1 cell line [4]) was “Active”, the IC50 [5] was 5.3 nM and the Activity (3Y1) was “Active”. For the same molecule, the Activity (3Y1 cell line [6]) was “Active”, the IC50 (HeLa) was 12.3 nM and the Activity (3Y1 cell line [7]) was “Active”. It also gave an IC50 (P388) of 0.53 nM.
